# What was measured:
# Rattus norvegicus = test: Percent of Acetylcholine (ACh) released above baseline in rat striatum at the dose of 10 mg/kg p.o. (0-2h); assay type: functional; conditions: route oral
# In short: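 Rats dosed orally at 10 mg/kg in 20% HPβCD; microdialysis of striatum measuring ACh release over the 2 h experiment. Stimulation judged against pre-injection baseline, significance p < 0.05 by Duncan's multiple range statistic.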
# [1] = molecular target: T1, Muscarinic acetylcholine receptor M2 (Homo sapiens, UniProt P08172); test: Antagonistic activity against muscarinic acetylcholine receptor M2; assay type: functional
# T1 sequence (P08172 whole entry): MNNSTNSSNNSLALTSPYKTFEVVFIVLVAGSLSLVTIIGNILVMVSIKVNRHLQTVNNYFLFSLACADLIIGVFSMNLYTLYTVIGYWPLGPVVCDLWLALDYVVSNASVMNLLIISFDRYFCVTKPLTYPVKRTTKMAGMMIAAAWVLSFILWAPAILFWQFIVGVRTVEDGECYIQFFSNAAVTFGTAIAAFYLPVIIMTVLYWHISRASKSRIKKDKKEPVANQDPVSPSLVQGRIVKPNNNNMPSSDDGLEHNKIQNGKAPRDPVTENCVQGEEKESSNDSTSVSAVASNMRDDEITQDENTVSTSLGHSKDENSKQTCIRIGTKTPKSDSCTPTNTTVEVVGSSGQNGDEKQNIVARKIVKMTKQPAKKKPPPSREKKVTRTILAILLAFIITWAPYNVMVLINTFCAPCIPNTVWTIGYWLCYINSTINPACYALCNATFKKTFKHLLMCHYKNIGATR
# In short: (§1)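 Muscarinic receptor binding by a method described elsewhere; values are the mean of duplicates (SEM < 15%), each determination performed at least twice. Selectivity expressed as the ratio of M1 or M3 to M2 binding.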
# [2] = molecular target: Muscarinic acetylcholine receptors; M1 & M2 (Homo sapiens) (UniProt P11229+P08172); test: Selectivity ratio of M1 muscarinic receptor to that of M2 muscarinic receptor; assay type: protein assay; in short: as §1
# [3] = molecular target: Muscarinic acetylcholine receptors; M2 & M3 (Homo sapiens) (UniProt P20309+P08172); test: Selectivity ratio of M3 muscarinic receptor to that of M2 muscarinic receptor; assay type: protein assay; in short: as §1
# [4] = molecular target: T1, Muscarinic acetylcholine receptor M2; test: Antagonistic activity against Muscarinic acetylcholine receptor M2; assay type: functional; in short: as §1
# [5] = Pharmacokinetic property at the dose of 10 mg/kg (20% HPbetaCD) concentration in rat (0 to 6 hr) p.o.; conditions: in vivo, po
# Chain of Muscarinic acetylcholine receptors; M1 & M2 (Homo sapiens) (P11229 whole entry, looked up, one chain of several): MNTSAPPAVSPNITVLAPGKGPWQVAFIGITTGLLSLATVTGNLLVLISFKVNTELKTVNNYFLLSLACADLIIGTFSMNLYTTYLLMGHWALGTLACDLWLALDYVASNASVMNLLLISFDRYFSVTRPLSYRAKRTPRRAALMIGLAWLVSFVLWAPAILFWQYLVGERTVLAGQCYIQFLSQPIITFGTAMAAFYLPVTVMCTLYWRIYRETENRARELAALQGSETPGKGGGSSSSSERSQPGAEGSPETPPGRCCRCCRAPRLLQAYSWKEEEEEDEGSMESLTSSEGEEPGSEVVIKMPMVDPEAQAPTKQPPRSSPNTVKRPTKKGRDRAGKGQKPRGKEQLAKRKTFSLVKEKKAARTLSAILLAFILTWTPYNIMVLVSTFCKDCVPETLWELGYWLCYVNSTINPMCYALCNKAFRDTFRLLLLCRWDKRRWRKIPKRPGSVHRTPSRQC
# Chain of Muscarinic acetylcholine receptors; M2 & M3 (Homo sapiens) (P20309 whole entry, looked up, one chain of several): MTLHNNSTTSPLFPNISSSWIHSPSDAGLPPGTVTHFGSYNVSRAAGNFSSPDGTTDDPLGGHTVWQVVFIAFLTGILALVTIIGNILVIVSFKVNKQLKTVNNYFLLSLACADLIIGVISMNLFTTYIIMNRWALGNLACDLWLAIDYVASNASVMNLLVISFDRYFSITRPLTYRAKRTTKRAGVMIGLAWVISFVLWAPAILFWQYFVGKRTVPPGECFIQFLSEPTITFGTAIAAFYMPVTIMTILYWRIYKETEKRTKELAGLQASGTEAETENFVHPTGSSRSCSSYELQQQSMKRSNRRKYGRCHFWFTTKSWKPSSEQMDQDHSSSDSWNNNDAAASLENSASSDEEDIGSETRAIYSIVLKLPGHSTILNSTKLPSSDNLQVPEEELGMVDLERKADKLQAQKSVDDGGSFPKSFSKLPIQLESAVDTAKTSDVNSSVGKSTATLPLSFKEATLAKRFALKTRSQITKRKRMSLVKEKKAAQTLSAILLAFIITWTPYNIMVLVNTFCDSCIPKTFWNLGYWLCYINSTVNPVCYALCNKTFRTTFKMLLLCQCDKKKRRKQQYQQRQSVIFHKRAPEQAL
SMILES,MD (Rattus norvegicus),Ki [1],Ki [4],other results
COc1ccc(S(=O)(=O)c2ccc(C3(C4CCN(C5CCN(C(=O)c6ccc(F)c7ccccc67)CC5)CC4)OCCO3)cc2)cc1,180%,0.51 nM,–,–
COc1ccc(S(=O)(=O)c2ccc(C3(C4CCN(C5CCN(C(=O)c6cccc7cc(Cl)ccc67)CC5)CC4)OCCO3)cc2)cc1,–,1.4 nM,–,–
CCCS(=O)(=O)N1CCC(N2CCC(C3(c4ccc(S(=O)(=O)c5ccc6c(c5)OCO6)cc4)OCCO3)CC2)CC1,–,–,–,Selectivity ratio [2]: 102; Selectivity ratio [3]: 93
COc1ccc(S(=O)(=O)c2ccc(C3(C4CCN(C5CCN(C(=O)c6cccc7cccc(F)c67)CC5)CC4)OCCO3)cc2)cc1,–,–,0.99 nM,–
COc1ccc(S(=O)(=O)c2ccc(C3(C4CCN(C5CCN(C(=O)c6cccc7c(F)cc(F)cc67)CC5)CC4)OCCO3)cc2)cc1,133%,–,0.23 nM,AUC at 6 h [5]: 367 ng·h/mL
COc1ccc(S(=O)(=O)c2ccc(C3(C4CCN(C5CCN(C(=O)c6cccc7ccccc67)CC5)CC4)OCCO3)cc2)cc1,–,0.14 nM,–,–
COc1ccc(S(=O)(=O)c2ccc(C3(C4CCN(C5CCN(C(=O)c6cccc7c(F)cccc67)CC5)CC4)OCCO3)cc2)cc1,140%,0.2 nM,–,AUC at 6 h [5]: 130 ng·h/mL
CCCS(=O)(=O)N1CCC(N2CCC(C3(c4ccc(S(=O)(=O)c5ccc(OC)cc5)cc4)OCCO3)CC2)CC1,–,–,33.3 nM,Selectivity ratio [2]: 18.3; Selectivity ratio [3]: 25.3
COc1ccc(S(=O)(=O)c2ccc(C3(C4CCN(C5CCN(C(=O)c6cccc7c(F)ccc(F)c67)CC5)CC4)OCCO3)cc2)cc1,120%,–,0.29 nM,–
COc1ccc(S(=O)(=O)c2ccc(C3(C4CCN(C5CCN(C(=O)c6cccc7c(Br)cccc67)CC5)CC4)OCCO3)cc2)cc1,125%,0.51 nM,–,AUC at 6 h [5]: 702 ng·h/mL
COc1ccc(S(=O)(=O)c2ccc(C3(C4CCN(C5CCN(C(=O)c6cccc7ccc(F)cc67)CC5)CC4)OCCO3)cc2)cc1,–,1.2 nM,–,–
COc1ccc(S(=O)(=O)c2ccc(C3(C4CCN(C5CCN(C(=O)c6cccc7cc(F)ccc67)CC5)CC4)OCCO3)cc2)cc1,–,0.81 nM,–,–

# Reference: ChEMBL document CHEMBL1133934, “Metabolic stabilization of benzylidene ketal M(2) muscarinic receptor antagonists via halonaphthoic acid substitution” (Bioorg Med Chem Lett, 2001)
